Laboratory results from ChEMBL document CHEMBL2346521, “Synthesis, structure-activity relationship studies, and identification of novel 5,6,7,8-tetrahydroimidazo[1,5-a]pyrazine derivatives as dual orexin receptor antagonists. Part 1” (Bioorg Med Chem Lett, 2013).

Experiments:
[1] = molecular target: T1, Orexin/Hypocretin receptor type 1 (Homo sapiens, UniProt O43613); assay: Antagonist activity at human OX1 receptor expressed in CHO cells assessed as inhibition of orexin A-induced calcium influx by FLIPR assay; type: functional, cell-based
T1 sequence (O43613 whole entry): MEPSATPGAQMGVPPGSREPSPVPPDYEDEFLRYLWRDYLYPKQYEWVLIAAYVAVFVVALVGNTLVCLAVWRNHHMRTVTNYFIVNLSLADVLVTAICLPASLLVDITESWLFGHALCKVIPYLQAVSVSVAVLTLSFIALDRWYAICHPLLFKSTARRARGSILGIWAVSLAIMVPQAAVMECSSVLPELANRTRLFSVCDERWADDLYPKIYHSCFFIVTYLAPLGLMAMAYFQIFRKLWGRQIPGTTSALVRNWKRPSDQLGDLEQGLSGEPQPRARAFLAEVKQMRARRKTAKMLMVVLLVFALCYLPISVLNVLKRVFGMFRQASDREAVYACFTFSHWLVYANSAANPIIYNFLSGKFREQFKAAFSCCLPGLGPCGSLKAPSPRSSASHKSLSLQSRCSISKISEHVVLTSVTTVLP
Method in brief: (§1)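 CHO cells stably expressing human OX1R or OX2R, loaded at 37 °C, 5% CO₂ with the calcium dye fluo-3 AM, then washed. Antagonist added at a range of concentrations before an approximately EC₈₀ orexin A challenge. Ca²⁺ mobilization read by FLIPR. IC₅₀ taken as the concentration giving 50% inhibition of the orexin A-induced calcium response, reported in nM.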

Orexin receptor type 2 = molecular target: T2, Orexin receptor type 2 (Homo sapiens, UniProt O43614); assay: Antagonist activity at human OX2 receptor expressed in CHO cells assessed as inhibition of orexin A-induced calcium influx by FLIPR assay; type: functional, cell-based; method in brief: as §1
T2 sequence (O43614 whole entry): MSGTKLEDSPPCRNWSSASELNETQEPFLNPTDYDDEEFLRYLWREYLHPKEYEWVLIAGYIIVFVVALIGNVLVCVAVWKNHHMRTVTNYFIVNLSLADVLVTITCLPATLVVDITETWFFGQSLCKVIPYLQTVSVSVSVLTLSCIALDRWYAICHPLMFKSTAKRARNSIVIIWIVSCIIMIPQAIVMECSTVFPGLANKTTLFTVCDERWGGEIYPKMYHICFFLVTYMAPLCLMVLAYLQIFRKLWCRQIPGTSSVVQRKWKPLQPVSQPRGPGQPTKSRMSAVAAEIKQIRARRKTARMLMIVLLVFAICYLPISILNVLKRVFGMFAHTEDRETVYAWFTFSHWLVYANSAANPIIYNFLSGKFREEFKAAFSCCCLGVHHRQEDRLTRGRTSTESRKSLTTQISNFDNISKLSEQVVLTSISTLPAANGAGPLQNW

[2] = Ratio of drug level in brain to plasma in Wistar rat at 100 mg/kg, po after 3 hrs; type: ADME, organism-based; parameters: dose 100 mg/kg, route oral; details: read-out: BPR
Method in brief: (§2)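 Male Wistar rats dosed orally at 100 mg/kg. Brain and plasma sampled 3 h after dosing. Total compound levels given as nM and as ng/g (brain) or ng/ml (plasma). Brain/plasma ratio calculated from these total concentrations.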

[3] = Drug uptake in Wistar rat brain at 100 mg/kg, po after 3 hrs; type: ADME, organism-based; parameters: dose 100 mg/kg, route oral; details: read-out: Drug uptake; method in brief: as §2
[4] = Plasma concentration in Wistar rat at 100 mg/kg, po after 3 hrs; type: ADME, organism-based; parameters: dose 100 mg/kg, route oral; method in brief: as §2
[5] = Plasma protein binding in human; type: ADME, cell-free; details: read-out: PPB

SMILES	IC50 [1] [µM]	IC50 (Orexin receptor type 2) [µM]	Kp at 3 h [2]	concentration at 3 h [3] [nM]	concentration at 3 h [4] [nM]	fraction unbound [5]
CCc1nc(C2CC2)c2n1CCN([C@@H](C(=O)NC)c1ccccc1)[C@H]2CCc1ccc(C(F)(F)F)cc1	4.17	0.029				
CCCc1nc(Cl)c2n1CCN([C@@H](C(=O)NC)c1ccccc1)[C@H]2CCc1ccc(C(F)(F)F)cc1	0.459	0.06				
CNC(=O)[C@@H](c1ccccc1)N1CCn2c(C)nc(Cl)c2[C@@H]1CCc1ccc(C(F)(F)F)cc1	0.09	0.013				
CCc1nc(C(F)(F)F)c2n1CCN([C@@H](C(=O)NC)c1ccccc1)[C@H]2CCc1ccc(C(F)(F)F)cc1	1.07	0.011				
CNC(=O)[C@@H](c1ccccc1)N1CCn2c(C(C)C)nc(Cl)c2[C@@H]1CCc1ccc(C(F)(F)F)cc1	0.313	0.011				
CNC(=O)[C@@H](c1ccccc1)N1CCn2c(COC)nc(Cl)c2[C@@H]1CCc1ccc(C(F)(F)F)cc1 (mixture of isomers)	1.65	0.025				
CNC(=O)[C@@H](c1ccccc1)N1CCn2c(CC3CC3)nc(Cl)c2[C@@H]1CCc1ccc(C(F)(F)F)cc1	1.43	0.035				
CCc1nc(C#N)c2n1CCN([C@@H](C(=O)NC)c1ccccc1)C2CCc1ccc(C(F)(F)F)cc1 (mixture of isomers)	0.537	0.01				
CNC(=O)[C@@H](c1ccccc1)N1CCn2c(C3CC3)nc(Cl)c2[C@@H]1CCc1ccc(C(F)(F)F)cc1	0.031	0.009	0.06	385	6400	0.01
CCc1ncc2n1CCN([C@@H](C(=O)NC)c1ccccc1)C2CCc1ccc(C(F)(F)F)cc1 (mixture of isomers)	> 10	0.194				
CCOc1nc(CC)n2c1C(CCc1ccc(C(F)(F)F)cc1)N([C@@H](C(=O)NC)c1ccccc1)CC2 (mixture of isomers)	3.98	2.75				
CCCc1nc(CC)n2c1C(CCc1ccc(C(F)(F)F)cc1)N([C@@H](C(=O)NC)c1ccccc1)CC2 (stereo partly specified)	> 10	0.225				

The remaining lines, values ahead:

IC50 [1] [µM]	IC50 (Orexin receptor type 2) [µM]	Kp at 3 h [2]	concentration at 3 h [3] [nM]	concentration at 3 h [4] [nM]	fraction unbound [5]	SMILES
> 10	2.9					CCc1nc(C(C)C)c2n1CCN([C@@H](C(=O)NC)c1ccccc1)C2CCc1ccc(C(F)(F)F)cc1 (stereo partly specified)
0.717	0.023					CCc1nc(I)c2n1CCN([C@@H](C(=O)NC)c1ccccc1)C2CCc1ccc(C(F)(F)F)cc1 (mixture of isomers)
0.492	0.038					CCc1nc(C(=O)NC)c2n1CCN([C@@H](C(=O)NC)c1ccccc1)C2CCc1ccc(C(F)(F)F)cc1 (stereo partly specified)
0.283	0.107					CCc1nc(Cl)c2n1CCN([C@@H](C(=O)NC)c1ccccc1)[C@@H]2CCc1ccc(C(F)(F)F)cc1
> 10	0.024					CCc1nc(C)c2n1CCN([C@@H](C(=O)NC)c1ccccc1)C2CCc1ccc(C(F)(F)F)cc1 (mixture of isomers)
0.344	0.111					CCc1nc(C(=O)N(C)C)c2n1CCN([C@@H](C(=O)NC)c1ccccc1)C2CCc1ccc(C(F)(F)F)cc1 (stereo partly specified)
0.085	0.014					CCc1nc(SC)c2n1CCN([C@@H](C(=O)NC)c1ccccc1)[C@H]2CCc1ccc(C(F)(F)F)cc1
> 10	0.194					CCc1nc(C(N)=O)c2n1CCN([C@@H](C(=O)NC)c1ccccc1)C2CCc1ccc(C(F)(F)F)cc1 (mixture of isomers)
0.15	0.023					C=Cc1nc(CC)n2c1C(CCc1ccc(C(F)(F)F)cc1)N([C@@H](C(=O)NC)c1ccccc1)CC2 (single isomer, unassigned)
0.134	0.073					CCc1nc(OC)c2n1CCN([C@@H](C(=O)NC)c1ccccc1)C2CCc1ccc(C(F)(F)F)cc1 (mixture of isomers)
> 10	0.02					CCc1nc(CC)n2c1C(CCc1ccc(C(F)(F)F)cc1)N([C@@H](C(=O)NC)c1ccccc1)CC2 (mixture of isomers)
0.04	0.009	0.07	303	4210	0.01	CCc1nc(Cl)c2n1CCN([C@@H](C(=O)NC)c1ccccc1)[C@H]2CCc1ccc(C(F)(F)F)cc1
